Measured values of several laboratories.
Protocols differ between the studies behind these lines.
Target: Carbonic anhydrase 2 (CA2, Homo sapiens, UniProt P00918)
Effect on: enzyme activity
Mode: inhibitor

SMILES | test | endpoint | result
NC(=S)N/N=C1/c2ccccc2[C@@H]2[C@H]1[C@@H](c1ccsc1)[C@H](C(=O)c1ccsc1)[C@H]2c1ccsc1 (racemic) | absorbance | IC50 | 0.523 µM
CC(C)c1cc2c(c(O)c1O)[C@@]13CCCC(C)(C)[C@@H]1[C@@H](O)[C@@H]2OC3=O |  | IC50 | 0.00578 µM
O=C(Nc1ccc(F)cc1)Nc1ccc2c(c1)C=CCP(=O)(O)O2 | stopped-flow | Ki | > 10 µM
CC(C)c1cc2c(c(O)c1O)[C@@]1(C(=O)O)CCCC(C)(C)[C@@H]1CC2 |  | Ki | 0.0042 µM
O=C(Nc1ccc2c(c1)C=CCP(=O)(O)O2)c1ccc(Br)cc1 | stopped-flow | Ki | > 10 µM
N#C[Se]Cc1cc(=O)oc2cc(O)ccc12 | stopped-flow | Ki | > 100 µM
Cc1ccc([C@@H]2[C@@H](C(=O)c3cccs3)[C@H](c3ccco3)[C@H]3/C(=N\NC(N)=S)c4ccccc4[C@H]32)cc1 (racemic) | absorbance | IC50 | 0.844 µM
Cc1c(Cl)c(=O)oc2cc(OCCCC[Se]C#N)ccc12 | stopped-flow | Ki | > 100 µM
CC(C)c1cc2c(c(O)c1O)[C@@]13CCCC(C)(C)[C@@H]1[C@H](OC3=O)[C@H]2O |  | Ki | 0.00499 µM
COc1ccc(C(=O)[C@@H]2[C@@H](c3ccc(OC)cc3)[C@@H]3c4ccccc4/C(=N/NC(N)=S)[C@@H]3[C@H]2c2ccc(OC)cc2)cc1 (racemic) | absorbance | IC50 | 0.992 µM
O=C(Nc1ccc2c(c1)C=CCP(=O)(O)O2)c1ccco1 | stopped-flow | Ki | > 10 µM
NC(=S)N/N=C1/c2ccccc2[C@@H]2[C@H]1[C@@H](c1ccc(F)cc1)[C@H](C(=O)c1ccc(F)cc1)[C@H]2c1ccc(F)cc1 (racemic) | absorbance | IC50 | 0.605 µM
O=C(Nc1ccc2c(c1)C=CCP(=O)(O)O2)c1ccc([N+](=O)[O-])cc1 | stopped-flow | Ki | > 10 µM
CC(C)c1cc2c(c(O)c1O)[C@@]13CCCC(C)(C)[C@@H]1C[C@@H]2OC3=O |  | IC50 | 0.00547 µM
NC(=S)N/N=C1/c2ccccc2[C@@H]2[C@H]1[C@@H](c1ccc(Cl)cc1)[C@H](C(=O)c1ccc(Cl)cc1)[C@H]2c1ccc(Cl)cc1 (racemic) | absorbance | IC50 | 0.298 µM
